Screens (PubChem)
TMEM16A inh = TMEM16A chloride channel inhibitors, primary screen, cell-based, HTS. 1.2% of 310,000 active. Anoctamin-1 (Mus musculus), Q8BHY3. HEK293 TMEM16A/YFP iodide influx fluorescence, ionomycin. normalized B-score (activity score, 25-100; higher = stronger inhibition) at 10 µM;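 active = ratio plate-corrected score three or more library SD toward inhibition, starting fluorescence score within five deviations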;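 also: score derived from kinetic fluorescence span divided by baseline fluorescence per well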
Target sequence (Q8BHY3 whole entry, looked up): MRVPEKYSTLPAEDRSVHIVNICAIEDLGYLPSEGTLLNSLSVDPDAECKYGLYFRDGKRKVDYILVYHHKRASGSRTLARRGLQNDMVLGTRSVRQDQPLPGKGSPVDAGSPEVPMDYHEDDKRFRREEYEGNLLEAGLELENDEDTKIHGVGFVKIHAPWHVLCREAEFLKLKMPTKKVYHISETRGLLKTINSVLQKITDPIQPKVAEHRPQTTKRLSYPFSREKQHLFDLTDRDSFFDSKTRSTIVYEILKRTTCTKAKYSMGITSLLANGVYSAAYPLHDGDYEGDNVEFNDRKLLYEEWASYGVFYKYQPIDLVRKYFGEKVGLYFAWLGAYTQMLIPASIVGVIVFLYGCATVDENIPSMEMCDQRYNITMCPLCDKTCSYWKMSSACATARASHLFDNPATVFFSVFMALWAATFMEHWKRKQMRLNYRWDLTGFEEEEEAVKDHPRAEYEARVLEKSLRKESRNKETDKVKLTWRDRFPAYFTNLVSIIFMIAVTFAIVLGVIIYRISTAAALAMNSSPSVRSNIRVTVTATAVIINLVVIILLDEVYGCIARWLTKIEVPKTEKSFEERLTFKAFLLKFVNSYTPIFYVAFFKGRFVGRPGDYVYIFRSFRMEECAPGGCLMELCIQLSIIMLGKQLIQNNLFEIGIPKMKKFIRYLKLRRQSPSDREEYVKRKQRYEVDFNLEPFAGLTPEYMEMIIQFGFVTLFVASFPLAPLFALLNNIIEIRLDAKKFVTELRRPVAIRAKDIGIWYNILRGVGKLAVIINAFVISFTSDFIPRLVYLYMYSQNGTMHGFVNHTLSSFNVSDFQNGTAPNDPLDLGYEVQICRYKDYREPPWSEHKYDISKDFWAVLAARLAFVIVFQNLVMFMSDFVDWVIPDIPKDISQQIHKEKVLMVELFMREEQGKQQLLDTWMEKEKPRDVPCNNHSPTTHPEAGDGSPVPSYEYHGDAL
UPR CHOP act = activators of apoptotic CHOP UPR arm, primary screen, cell-based, CHO-CHOP luciferase reporter, luminescence, uHTS | activation, % at 10 µM | 0.34% of 330,000 active | UPR activation; percent of tunicamycin response over DMSO baseline | AID 449763, 2010;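 active = at 10 µM dose, activation of 40% or more, normalized to positive control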;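 also: 100% = tunicamycin at 10 µg/mL and 0% = DMSO alone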
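System: CHO-CHOP luciferase reporter cell line | Buffer or medium: F12 medium containing 10% fetal bovine serum | Doses: One dose, 10 µM in 0.5% DMSO | Times: 6 h compound exposure at 37 °C after overnight seeding | Signal: Luciferase luminescence | Read-out: % activation vs tunicamycin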
Hep lipid drop = inhibitors of hepatocyte lipid droplet formation, primary screen, imaging, high-throughput imaging, BODIPY stain. AML12 mouse hepatocytes, oleate lipid droplets. inhibition, % at 6.5 µM. 0.4% of 240,000 active. AID 1656, 2009;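 active = lipid droplet intensity inhibited by at least 50%, with more than 500 cells counted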
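material = mouse AML12 hepatocyte cell line, fixed after treatment | also added = 100 µM oleic acid challenge | doses = compound at 6.5 µM only | schedule = overnight exposure | technique = Image-based BODIPY and DAPI two-channel analysis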
CHOP inhibitor = inhibitors of CHOP promoter induction, primary screen, cell-based, unfolded protein response, luciferase reporter; CHO-K1 CHOP-promoter luciferase, tunicamycin-induced, 15-18 h; AID 2732, 2010; inhibition, % at 10 µM; 3.8% of 220,000 active;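 active = compounds that reduced the stress-induced luciferase reporter signal by more than about 70% of percent inhibition, limit read from the data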;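 also: 0% = tunicamycin plus vehicle and 100% = wells without tunicamycin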
XBP1 UPR activ = activators of adaptive XBP1 UPR arm, primary screen, cell-based, CHO-XBP1 luciferase reporter, luminescence, uHTS. 0.33% of 330,000 active. IRE1-XBP1 UPR activation; percent of tunicamycin response, DMSO as zero. activation, % at 20 µM;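 active = versus positive control, 20 µM dose yields 30% or more activation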;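 also: 100% = tunicamycin at 10 µg/mL and 0% = DMSO only wells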
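Material: IRE1-XBP1 luciferase reporter CHO line / Quantity: one thousand reporter cells per well / Buffer or medium: F12 with 10% serum / Compound: 20 µM single concentration, DMSO 1% / Times: 6 h treatment, 37 °C / Detection: Steady-Glo luciferase glow luminescence, 10 min after reagent addition / Benchmarks: tunicamycin high, DMSO low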
ANO1 activ = TMEM16A chloride channel activators or potentiators, primary screen, cell-based, HTS; B-score at 10 µM; Anoctamin-1 (Mus musculus), Q8BHY3; HEK293 TMEM16A/YFP-H148Q/I152L, iodide quench fluorescence; stronger effect = lower value; 0.3% of 340,000 active; AID 623877, 2012;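 active = fluorescence-ratio B-score plate-corrected deviation score at least 3 library SD below zero, with starting fluorescence score within 5 deviations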;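 also: channel opened by trigger with iodide after compound preincubation; score built on the fluorescence ratio of max minus min over baseline; more negative score means more quench and so TMEM16A activation or potentiation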
Starred values were filed as active, the others as inactive; i = inactive; / = not tested or not shown. The list is not random: actives were taken first. Their share in the collection is about 4.2%.

SMILES | TMEM16A inh | UPR CHOP act | Hep lipid drop | CHOP inhibitor | XBP1 UPR activ | ANO1 activ
O=[N+]([O-])c1cnc(Sc2ccncn2)s1 | 25* | -9 | -4 | 107* | -10 | i
Cc1nc(SC2CC(=O)N(c3cc(Cl)cc(Cl)c3)C2=O)nc2c1CCCC2 (centres undefined) | i | -1 | 0 | 95* | 0 | /
O=C(Nc1ccc(N2CCCC2)cc1)C(Cl)c1ccccc1 (centres undefined) | i | 6 | / | 78* | -1 | i
CCCC(O)(c1ccc(Cl)cc1)C(CN1CCOCC1)c1ccccc1 (centres undefined) | i | 0 | / | 90* | 0 | i
CCC(C(=O)N1CCN(C(=O)c2ccco2)CC1)n1sc2ccccc2c1=O (centres undefined) | i | -1 | -2 | / | -2 | i
CC[C@@H](C(=O)[C@@H](C)[C@@H](O)[C@H](C)CCc1ccc(C)c(O)c1C(=O)O)[C@H]1O[C@](CC)([C@H]2CC[C@](O)(CC)[C@H](C)O2)C[C@@H]1C | 100* | 12 | -20 | / | -3 | -5.5*
COc1ccc(NC(=O)CN(C)C(=O)c2cn(-c3ccccc3)nc2-c2cccnc2)cc1 | i | -1 | / | / | -4 | i
CCCCN1C(=O)C2Cc3c([nH]c4ccccc34)CN2C1=S (centres undefined) | i | 0 | 37 | 80* | -2 | i
CCN1/C(=C/C=C/c2sc3ccccc3[n+]2CC)Sc2ccccc21 | i | -7 | / | / | -12 | i
CC(C)(NO)/C(=N\O)c1ccc(Cl)cc1 | i | -4 | / | 29 | -5 | i
CN1CCc2c(sc3nc(NN)n(Cc4ccccc4)c(=O)c23)C1 | i | -1 | 1 | -4 | -5 | i
CCN(CC)S(=O)(=O)c1ccc(C(=O)Nc2cccc(C)c2)cc1 | i | 0 | -3 | 77* | -2 | i
c1ccc(-c2nc(NCCCn3ccnc3)c3oc4ccccc4c3n2)cc1 | i | 1 | / | 23 | -1 | i
COC(=O)c1cc(CN2CCN(c3ccccc3)CC2)ccc1O | i | 3 | -6 | / | -3 | i
Cc1ccc2nc(N(CCCN(C)C)C(=O)c3sc4ccccc4c3Cl)sc2c1 | i | 5 | 10 | 80* | -1 | i
CCOc1cc(/C=C2/NC(=O)N(CC(=O)Nc3cccc(C)c3)C2=O)ccc1OC | i | -3 | / | 90* | 2 | i
CN1C/C(=C/c2cccnc2)C(=O)/C(=C/c2cccnc2)C1 | i | / | -40 | 81* | / | i
Cc1ccc(-c2[nH]ncc2/C=C(\C#N)C(=O)NC2CCCCC2)cc1 | i | 0 | / | 72* | 0 | i
Nc1cc(-c2ccc(Cl)cc2)nn1S(=O)(=O)c1cccc2nsnc12 | i | -2 | / | 80* | -2 | i
C=CCc1cccc(/C=N/NC(=O)CNc2ccccc2)c1O | i | 1 | -7 | 89* | 2 | i
CC1CCN(Cc2c(C(=O)N/N=C/c3cccc(C(F)(F)F)c3)nnn2-c2nonc2N)CC1 | i | 1 | -40 | / | 5 | i
C/C(=C\C(=O)c1ccccc1)Nc1ccc(Br)c(Cl)c1 | 25* | 5 | / | / | 6 | i
COc1ccc(/C=c2\s/c(=C/C(=O)c3ccc(C)cc3)[nH]c2=O)cc1OC | i | 3 | 14 | 100* | 1 | i
COc1ccc(C(=O)N2CCCC(C(=O)O)C2)c2ccccc12 (centres undefined) | i | 4 | -18 | / | 2 | i
Cc1nn(-c2ccccc2)c(C)c1/C=N/n1c(-c2ccc(C(C)(C)C)cc2)n[nH]c1=S | i | 0 | / | 84* | 6 | i
SMILES | TMEM16A inh | UPR CHOP act | Hep lipid drop | CHOP inhibitor | XBP1 UPR activ | ANO1 activ
OCC1NC[C@@H](O)C(O)[C@@H]1O (some centres undefined) | / | / | / | 16 | / | /
CN(C(=O)c1cccc(COc2ccc(Cl)cc2Cl)c1)c1ccccc1 | 25* | / | -23 | 36 | / | i
CN(C)c1ccc(N/C=C/C(=O)c2ccccc2)cc1 | i | -8 | -4 | 81* | -5 | i
CCC(C)(C)C1CCc2c(sc(NC(=O)c3ccoc3C)c2C(N)=O)C1 (centres undefined) | i | -2 | 3 | 72* | 0 | i
COc1cc(S(=O)(=O)N2CCOCC2)ccc1NC(=O)COC(=O)CC12CC3CC(CC(C3)C1)C2 | i | 1 | -2 | -12 | -3 | i
COc1ccc(-c2cc(-c3cccs3)c(C#N)c(SCC(=O)NCc3ccco3)n2)cc1 | i | 3 | / | / | 6 | /
COc1ccc(CCN2CCCC(CN(C)C(=O)c3ccoc3)C2)cc1 (centres undefined) | i | 3 | -7 | / | -1 | i
CC(C)N(C(=O)COC(=O)c1ccc(Cl)s1)c1ccccc1 | / | 0 | / | / | 0 | i
Oc1ccc(Cl)cc1/C=C/c1ccc2cccc(O)c2n1 | / | 5 | -4 | 94* | 6 | i
CCOC(=O)c1ccccc1NC(=O)c1cccc(F)c1 | i | -3 | 8 | 74* | 2 | i
COc1ccc(OC)c(NCc2nnc(-c3ccccc3)o2)c1 | i | -1 | / | / | -2 | i
CN(Cc1ccccc1F)c1ncnc2sccc12 | i | 3 | -1 | / | -1 | i
O=[N+]([O-])c1c(Nc2ccccc2)ccc2nonc12 | i | 0 | -17 | 7 | -2 | i
O=C(Nc1ccc(Br)cc1)c1ccc(F)c(S(=O)(=O)NCc2cccs2)c1 | i | 4 | -36 | 93* | -1 | i
Cn1c2ccccc2c2cc(/C=N/NC(=O)c3cc(O)cc(O)c3)ccc21 | i | 3 | -1 | / | -3 | i
COc1ccc(C2Nc3ccccc3NC3=C2C(=O)CC(C)(C)C3)cc1OC (centres undefined) | i | 2 | -14 | / | -7 | i
Cc1ccc2nc3cc([N+](=O)[O-])cc([N+](=O)[O-])c3cc2c1 | / | / | -32 | 95* | / | i
COC(=O)c1cc2ccsc2n1CC(=O)Nc1cc(Cl)ccc1OC | 25* | 10 | -6 | / | -4 | i
O=C(COC(=O)c1ccccc1Nc1ccccc1)Nc1ccccc1 | i | -1 | -1 | 78* | 0 | i
Cn1c(=O)c2c(SC3CCCC3)nc(C3CC3)nc2n(C)c1=O | i | 1 | / | 80* | 11 | i
